These results are taken from ChEMBL document CHEMBL4325933, “Potent, Selective, and Cell-Penetrating Inhibitors of Kallikrein-Related Peptidase 4 Based on the Cyclic Peptide MCoTI-II” (ACS Med Chem Lett, 2018).

pKi: −log10 of the molar value. Positions of bridges follow the written chain, without caps; N, C: chain ends. Residues, ends and D or L forms follow the SMILES beside them.

Series [1] is described as follows: Drug uptake in human HeLa cells at 4 uM using Alexa Fluor 488 conjugated test compound after 1 hr by trypan blue dye based flow cytometry relative to HIV-Tat. Type of series: ADME, cell-based. The gist of the method: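 HeLa cells given Alexa Fluor 488-conjugated peptides (4 μM). Mean fluorescence measured by flow cytometry before and after trypan blue quenching of extracellular signal. Values normalized to the HIV-TAT positive control (post-trypan blue). Three independent experiments, SD; one-way ANOVA with Tukey's post hoc test.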

A short description of series [2]: Stability in human serum at 200 uM up to 24 hrs by RP-HPLC analysis. Type of series: ADME, cell-free. Put shortly: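 Peptides incubated in human serum for up to 24 h. At each time point, the area of the peptide peak on analytical HPLC is expressed as a percentage of the peptide peak in PBS at 0 h. Three independent experiments, SD.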
The next series addresses Coagulation factor X (Homo sapiens, UniProt P00742). In words: Inhibition of factor 10a (unknown origin) using Ac-QRSR-pNA as substrate preincubated for 30 mins followed by substrate addition and measured for 7 mins by spectrophotometric method.
A further series addresses Plasma kallikrein (Homo sapiens, UniProt P03952). Nature of the series: Inhibition of plasma kallikrein (unknown origin) using Ac-NLTR-pNA as substrate preincubated for 30 mins followed by substrate addition and measured for 7 mins by spectrophotometric method.
In another series the target is Kallikrein-4 (Homo sapiens, UniProt Q9Y5K2). Nature of the series: Inhibition of KLK4 (unknown origin) expressed in sf9 cells using Ac-FVQR-pNA as substrate preincubated for 30 mins followed by substrate addition and measured for 7 mins by spectrophotometric method.
Kallikrein-4, sequence (Q9Y5K2 whole entry): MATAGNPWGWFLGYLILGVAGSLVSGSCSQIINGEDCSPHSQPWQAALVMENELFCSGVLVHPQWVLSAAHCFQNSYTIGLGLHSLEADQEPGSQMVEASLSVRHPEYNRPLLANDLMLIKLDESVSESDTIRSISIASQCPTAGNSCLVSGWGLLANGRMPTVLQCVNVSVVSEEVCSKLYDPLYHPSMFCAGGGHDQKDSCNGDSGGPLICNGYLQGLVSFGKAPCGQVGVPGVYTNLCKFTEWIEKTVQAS
A further series concerns the target Kallikrein-7 (Homo sapiens, UniProt P49862). Nature of the series: Inhibition of KLK7 (unknown origin) expressed in Pichia pastoris strain X-33 using KHLY-pNA as substrate preincubated for 30 mins followed by substrate addition and measured for 7 mins by spectrophotometric method.
Another series deals with T1, Coagulation factor XII (Homo sapiens, UniProt P00748).
T1 sequence (P00748 whole entry): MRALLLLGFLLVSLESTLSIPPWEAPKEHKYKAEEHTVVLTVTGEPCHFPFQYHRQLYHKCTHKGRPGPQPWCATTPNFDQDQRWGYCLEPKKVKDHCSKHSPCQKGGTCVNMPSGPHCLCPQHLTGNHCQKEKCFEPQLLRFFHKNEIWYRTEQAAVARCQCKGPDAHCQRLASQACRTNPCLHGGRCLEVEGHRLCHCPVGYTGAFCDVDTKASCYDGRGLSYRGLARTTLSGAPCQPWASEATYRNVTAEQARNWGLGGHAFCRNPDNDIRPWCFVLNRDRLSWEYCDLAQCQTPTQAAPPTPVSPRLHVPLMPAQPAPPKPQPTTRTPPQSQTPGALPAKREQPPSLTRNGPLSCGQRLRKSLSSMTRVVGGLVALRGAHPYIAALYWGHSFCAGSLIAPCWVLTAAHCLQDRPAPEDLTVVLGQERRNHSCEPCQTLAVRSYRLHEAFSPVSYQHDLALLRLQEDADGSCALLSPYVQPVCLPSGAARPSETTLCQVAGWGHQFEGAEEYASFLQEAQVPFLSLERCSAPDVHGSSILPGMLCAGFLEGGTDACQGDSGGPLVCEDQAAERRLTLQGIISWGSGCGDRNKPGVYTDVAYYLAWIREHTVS
In words: Inhibition of factor 12a (unknown origin) using Ac-QRFR-pNA as substrate preincubated for 30 mins followed by substrate addition and measured for 7 mins by spectrophotometric method.

A further series deals with Trypsin (Homo sapiens, UniProt P07477+P07478+P35030). Nature of the series: Inhibition of trypsin (unknown origin) using Bz-FVR-pNA as substrate preincubated for 30 mins followed by substrate addition and measured for 7 mins by spectrophotometric method. Type of series: protein assay.
The target in another series is Plasminogen (Homo sapiens, UniProt P00747). Nature of the series: Inhibition of plasmin (unknown origin) using Ac-RM(O2)YR-pNA as substrate preincubated for 30 mins followed by substrate addition and measured for 7 mins by spectrophotometric method.
Plasminogen, sequence (P00747 97-580 limits assumed): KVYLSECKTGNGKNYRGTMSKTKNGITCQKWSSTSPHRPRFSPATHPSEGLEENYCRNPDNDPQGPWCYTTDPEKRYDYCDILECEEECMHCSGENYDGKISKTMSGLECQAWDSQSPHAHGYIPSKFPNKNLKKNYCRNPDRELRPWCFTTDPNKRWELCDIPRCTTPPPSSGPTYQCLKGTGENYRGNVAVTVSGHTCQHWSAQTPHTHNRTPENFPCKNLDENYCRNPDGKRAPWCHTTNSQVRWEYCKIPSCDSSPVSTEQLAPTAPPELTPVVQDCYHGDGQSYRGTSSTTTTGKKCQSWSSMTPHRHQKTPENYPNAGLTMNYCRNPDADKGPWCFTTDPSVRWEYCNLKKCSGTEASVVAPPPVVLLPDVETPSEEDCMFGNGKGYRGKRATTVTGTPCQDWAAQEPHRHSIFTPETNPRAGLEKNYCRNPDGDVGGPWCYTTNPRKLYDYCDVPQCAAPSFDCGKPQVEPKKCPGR
Plasminogen, sequence (P00747 581-810 limits assumed): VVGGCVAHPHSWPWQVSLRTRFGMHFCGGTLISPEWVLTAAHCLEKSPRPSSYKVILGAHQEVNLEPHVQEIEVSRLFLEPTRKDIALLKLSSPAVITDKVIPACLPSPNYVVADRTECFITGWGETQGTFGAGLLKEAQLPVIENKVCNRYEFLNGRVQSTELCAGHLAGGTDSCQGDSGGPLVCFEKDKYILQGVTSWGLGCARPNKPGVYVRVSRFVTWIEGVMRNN
The next series concerns the target Prothrombin (Homo sapiens, UniProt P00734). Nature of the series: Inhibition of thrombin (unknown origin) using Bz-FVR-pNA as substrate preincubated for 30 mins followed by substrate addition and measured for 7 mins by spectrophotometric method.
In another series the target is T2, Kallikrein-14 (Homo sapiens, UniProt Q9P0G3).
T2 sequence (Q9P0G3 whole entry): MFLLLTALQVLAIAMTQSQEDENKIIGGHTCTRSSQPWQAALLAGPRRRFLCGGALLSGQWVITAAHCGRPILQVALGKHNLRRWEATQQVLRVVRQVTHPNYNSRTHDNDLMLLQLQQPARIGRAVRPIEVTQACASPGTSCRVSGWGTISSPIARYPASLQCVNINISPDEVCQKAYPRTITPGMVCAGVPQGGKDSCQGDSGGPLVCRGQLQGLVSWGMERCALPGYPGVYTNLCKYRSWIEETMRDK
In words: Inhibition of KLK14 (unknown origin) expressed in sf9 cells using Ac-YANR-pNA as substrate preincubated for 30 mins followed by substrate addition and measured for 7 mins by spectrophotometric method.

The target of a further series is T3, Kallikrein-5 (Homo sapiens, UniProt Q9Y337).
T3 sequence (Q9Y337 whole entry): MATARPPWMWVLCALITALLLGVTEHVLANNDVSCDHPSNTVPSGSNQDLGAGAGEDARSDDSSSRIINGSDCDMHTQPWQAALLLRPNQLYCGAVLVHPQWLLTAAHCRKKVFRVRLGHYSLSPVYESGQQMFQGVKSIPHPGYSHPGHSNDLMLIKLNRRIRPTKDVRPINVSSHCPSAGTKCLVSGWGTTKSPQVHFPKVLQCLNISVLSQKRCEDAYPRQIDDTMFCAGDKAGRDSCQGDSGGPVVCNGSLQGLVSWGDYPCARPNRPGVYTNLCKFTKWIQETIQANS
In words: Inhibition of KLK5 (unknown origin) expressed in Pichia pastoris strain X-33 using Ac-YRSR-pNA as substrate preincubated for 30 mins followed by substrate addition and measured for 7 mins by spectrophotometric method.

A further series relates to HeLa. In words: Cytotoxicity against human HeLa cells up to 64 uM after 2 hrs by resazurin dye based assay. Type of series: cell-based. Put shortly: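 HeLa cells exposed to peptides for 2 h, concentrations up to 64 μM. Resazurin then added for 18 h at 37 °C. Resorufin absorbance read at 540 and 620 nm, and viability % expressed as the A620/A540 ratio. Three independent experiments, standard deviation.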

Series [3] is filed under the species Homo sapiens. Nature of the series: Selectivity ratio of Ki for KLK14 (unknown origin) expressed in sf9 cells to Ki for KLK4 (unknown origin) expressed in sf9 cells.
For series [4], the species on record is Homo sapiens. In words: Selectivity ratio of Ki for plasmin (unknown origin) to Ki for KLK4 (unknown origin) expressed in sf9 cells.
For series [5], the species on record is Homo sapiens. Nature of the series: Selectivity ratio of Ki for factor 10a (unknown origin) to Ki for KLK4 (unknown origin) expressed in sf9 cells.
Series [6] is filed under the species Homo sapiens. Nature of the series: Selectivity ratio of Ki for KLK5 (unknown origin) expressed in Pichia pastoris strain X-33 to Ki for KLK4 (unknown origin) expressed in sf9 cells.
The species named for series [7] is Homo sapiens. Nature of the series: Selectivity ratio of Ki for plasma kallikrein (unknown origin) to Ki for KLK4 (unknown origin) expressed in sf9 cells.
Series [8] is filed under the species Homo sapiens. Nature of the series: Selectivity ratio of Ki for thrombin (unknown origin) to Ki for KLK4 (unknown origin) expressed in sf9 cells.
Series [9] is filed under the species Homo sapiens. Nature of the series: Selectivity ratio of Ki for KLK7 (unknown origin) expressed in Pichia pastoris strain X-33 to Ki for KLK4 (unknown origin) expressed in sf9 cells.
For series [10], the species on record is Homo sapiens. In words: Selectivity ratio of Ki for factor 12a (unknown origin) to Ki for KLK4 (unknown origin) expressed in sf9 cells.

Coagulation factor X, sequence (P00742 41-179 limits assumed): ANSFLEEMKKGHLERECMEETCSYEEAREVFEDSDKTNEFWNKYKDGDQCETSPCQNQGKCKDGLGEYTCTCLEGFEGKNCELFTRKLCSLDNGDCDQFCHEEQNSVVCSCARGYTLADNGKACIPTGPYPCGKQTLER
Coagulation factor X, sequence (P00742 235-488 limits assumed): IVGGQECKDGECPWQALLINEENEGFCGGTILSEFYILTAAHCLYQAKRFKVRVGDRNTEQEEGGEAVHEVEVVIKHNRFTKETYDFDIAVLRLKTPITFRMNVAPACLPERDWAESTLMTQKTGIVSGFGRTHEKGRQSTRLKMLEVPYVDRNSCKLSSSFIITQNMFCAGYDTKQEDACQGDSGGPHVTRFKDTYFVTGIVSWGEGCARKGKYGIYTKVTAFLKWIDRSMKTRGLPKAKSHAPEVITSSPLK
Plasma kallikrein, sequence (P03952 20-390 limits assumed): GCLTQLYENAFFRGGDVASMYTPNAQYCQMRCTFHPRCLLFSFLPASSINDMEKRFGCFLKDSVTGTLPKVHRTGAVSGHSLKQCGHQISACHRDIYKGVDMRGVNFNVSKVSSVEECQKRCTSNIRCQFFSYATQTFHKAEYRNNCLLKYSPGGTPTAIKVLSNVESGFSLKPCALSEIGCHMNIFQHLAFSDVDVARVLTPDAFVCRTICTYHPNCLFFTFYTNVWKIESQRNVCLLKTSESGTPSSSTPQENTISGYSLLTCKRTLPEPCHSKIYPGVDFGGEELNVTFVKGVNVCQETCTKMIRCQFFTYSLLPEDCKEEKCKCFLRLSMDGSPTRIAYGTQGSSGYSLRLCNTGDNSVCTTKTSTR
Plasma kallikrein, sequence (P03952 391-638 limits assumed): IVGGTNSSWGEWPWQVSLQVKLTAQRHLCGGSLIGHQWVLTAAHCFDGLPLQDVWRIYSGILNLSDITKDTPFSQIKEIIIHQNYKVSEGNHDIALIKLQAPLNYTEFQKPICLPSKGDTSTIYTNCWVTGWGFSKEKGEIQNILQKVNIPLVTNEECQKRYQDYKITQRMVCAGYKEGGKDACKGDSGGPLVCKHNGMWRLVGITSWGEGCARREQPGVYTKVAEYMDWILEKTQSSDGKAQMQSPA
Kallikrein-7, sequence (P49862 whole entry): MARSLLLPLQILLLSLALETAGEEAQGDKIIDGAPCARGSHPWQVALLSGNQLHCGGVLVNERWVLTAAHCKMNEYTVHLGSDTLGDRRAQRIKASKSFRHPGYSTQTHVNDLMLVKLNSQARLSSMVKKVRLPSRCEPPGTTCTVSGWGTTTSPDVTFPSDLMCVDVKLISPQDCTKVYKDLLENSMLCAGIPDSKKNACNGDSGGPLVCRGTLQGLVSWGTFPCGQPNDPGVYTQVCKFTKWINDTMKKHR

As a reminder, the pKi is −log10 of the Ki, conventionally taken in molar units. A lower pKi goes with a high Ki. Broadly, the Ki is the equilibrium dissociation constant of an inhibitor or competing ligand from its target. Read a high Ki as weaker binding. In the case of `CC[C@H](C)[C@@H]1NC(=O)[C@@H]2CSSC[C@@H]3NC(=O)[C@H](Cc4ccccc4)NC(=O)CNC(=O)CNC(=O)[C@H](CC(=O)O)NC(=O)[C@H](CO)NC(=O)CNC(=O)[C@H](CO)NC(=O)CNC(=O)[C@@H]4CSSC[C@H](NC(=O)[C@H](CC(=O)O)NC(=O)[C@H](CO)NC(=O)[C@H](CC(=O)O)NC(=O)[C@H](CCC(N)=O)NC(=O)[C@H](CCC(N)=O)NC(=O)[C@H](CSSC[C@H](NC1=O)C(=O)N[C@@H](CCCCN)C(=O)NCC(=O)N[C@@H](CC(N)=O)C(=O)NCC(=O)N[C@@H](Cc1ccc(O)cc1)C(=O)N4)NC(=O)[C@H](CCC(N)=O)NC(=O)[C@H](CCC(N)=O)NC(=O)[C@H](CC(C)C)NC(=O)[C@H]([C@@H](C)CC)NC(=O)[C@H](CCCNC(=N)N)NC(=O)[C@H](CCC(N)=O)NC3=O)C(=O)N1CCC[C@H]1C(=O)NCC(=O)N[C@@H](C)C(=O)N2` (cyclo(ACICKGNGYCGSGSDGGFCQRILQQCQQDSDCPG); disulfide 2-19, 4-26, 10-32), in series [1], the Drug uptake result is “Not Active”. Besides, the Stability result in [2] is reported as “Stable”. Also, the pKi at Coagulation factor X is 6.28; at Plasma kallikrein it was below 5.00; at Kallikrein-4, 9.36; on Kallikrein-7, below 5.00; on Coagulation factor XII, below 5.00; at Plasminogen, below 5.00. Besides, the pKi at Prothrombin, at Kallikrein-14 and at Kallikrein-5 was below 5.00 throughout. Moreover, the Ki on Trypsin came to 0.0069 µM. Moreover, the Activity result in the series with HeLa was “Non-Toxic”.

As to `CC[C@H](C)[C@@H]1NC(=O)[C@@H]2CSSC[C@@H]3NC(=O)[C@H](Cc4ccccc4)NC(=O)CNC(=O)CNC(=O)[C@H](CC(=O)O)NC(=O)[C@H](CO)NC(=O)CNC(=O)[C@H](CO)NC(=O)CNC(=O)[C@@H]4CSSC[C@H](NC(=O)[C@H](CC(=O)O)NC(=O)[C@H](CO)NC(=O)[C@H](CC(=O)O)NC(=O)[C@H](CCCNC(=N)N)NC(=O)[C@H](CCCNC(=N)N)NC(=O)[C@H](CSSC[C@H](NC1=O)C(=O)N[C@@H](CCCNC(=N)N)C(=O)NCC(=O)N[C@@H](CC(N)=O)C(=O)NCC(=O)N[C@@H](Cc1ccc(O)cc1)C(=O)N4)NC(=O)[C@H](CCCCN)NC(=O)[C@H](CCCCN)NC(=O)[C@H](CC(C)C)NC(=O)[C@H]([C@@H](C)CC)NC(=O)[C@H](CCCNC(=N)N)NC(=O)[C@H](CCC(N)=O)NC3=O)C(=O)N1CCC[C@H]1C(=O)NCC(=O)N[C@@H](C)C(=O)N2` (cyclo(ACICRGNGYCGSGSDGGFCQRILKKCRRDSDCPG); disulfide 2-19, 4-26, 10-32), the Ratio Ki in the series listed under Homo sapiens [3] is above 100000; in the series filed under Homo sapiens [4], above 100000; in the series listed under Homo sapiens [5] it was 5000; in the series listed under Homo sapiens [6] it was above 100000; in the series filed under Homo sapiens [7], above 100000; in the series filed under Homo sapiens [8], above 100000. Also, the Ratio Ki in the series listed under Homo sapiens [9] and in the series listed under Homo sapiens [10] was above 100000 throughout. In series [1], this compound returned a Drug uptake of 23%. The Stability entry in series [2] is reported as “Stable”. Further, the pKi on Coagulation factor X is 6.30; at Plasma kallikrein it was below 5.00; on Kallikrein-4 it was 10.00; at Kallikrein-7, below 5.00; at Coagulation factor XII, below 5.00; at Plasminogen it was below 5.00. Further, the pKi on Prothrombin, at Kallikrein-14 and at Kallikrein-5 was below 5.00 in each case. Further, the Ki at Trypsin is 0.031 µM. Further, in the series on HeLa, the Activity entry is listed as “Non-Toxic”.
